# Screening data from PubChem BioAssay.
# Only some compounds are listed: those with a hit (about 2.1% of all), similar ones and a draw of the others.
# FN deposition inh = fibronectin deposition inhibition; AID 743247; AH1F fibroblasts, Alexa488-fibronectin deposition fluorescence, overnight; 350,000 compounds, 0.086% hits; inhibition, % at 12.6 µM;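 active = mean inhibition across replicates of 30% or more, regardless of how many single replicates reach that level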;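 note: positive control wells lacked labelled fibronectin entirely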
#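 test system = AH1F fibroblasts assembling fluorescent fibronectin matrix | quantity = 10000 AH1F cells per well | buffer or medium = DMEM plus 2% serum, read in PBS | doses = single dose, pinned | incubation = 1 h cell attachment, overnight exposure to compound and label | detection = fluorescence at 485 nm excitation, 525 nm emission | read-out basis = inhibition from reduced deposited-fibronectin fluorescence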
# PDI inh = blocks human protein disulfide isomerase activity. P07237. PDI insulin aggregation turbidity, A650, 90 min. inhibition, % at 10 µM. 350,000 compounds, 0.052% hits. AID 588391;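 active = mean inhibition across replicates of 30% or more, whatever share of single replicates reach that level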
# MLL AF4-AF9 inh = blocks AF4 peptide binding to human AF9; 350,000 compounds, 0.47% hits; AlphaScreen, biotin-AF4 peptide binding to FLAG-AF9; inhibition, % at 10 µM; P42568;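 active = every replicate reaching a set inhibition limit, whatever the replicate mean, cut at about 25% in these data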;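 note: 0% = plate neutral control median and 100% = total signal loss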
# ERp5 inh = blocks human ERp5 reductase activity on insulin. inhibition, % at 9.99 µM. AID 651711. 350,000 compounds, 0.05% hits. Q15084. ERp5 insulin aggregation, absorbance 650 nm, 90 min;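 active = mean replicate inhibition above about 25%, with every replicate also reaching it, limit read from the data, passing the limit was not always enough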
# Target sequence (Q15084 whole entry, looked up): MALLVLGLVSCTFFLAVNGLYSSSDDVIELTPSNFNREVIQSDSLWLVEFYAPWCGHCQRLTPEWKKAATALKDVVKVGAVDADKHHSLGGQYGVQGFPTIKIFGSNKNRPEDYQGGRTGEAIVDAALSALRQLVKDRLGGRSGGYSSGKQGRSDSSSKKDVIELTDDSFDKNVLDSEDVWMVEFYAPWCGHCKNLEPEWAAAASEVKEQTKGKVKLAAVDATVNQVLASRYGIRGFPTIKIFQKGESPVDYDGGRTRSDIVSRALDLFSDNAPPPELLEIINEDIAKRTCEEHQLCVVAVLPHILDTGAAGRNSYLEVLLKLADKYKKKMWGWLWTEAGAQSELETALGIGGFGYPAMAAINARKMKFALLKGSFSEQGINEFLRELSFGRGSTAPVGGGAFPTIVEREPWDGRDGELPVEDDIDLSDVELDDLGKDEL
# FGF22 binding-1 = binders of recombinant human FGF22 by thermal shift | 340,000 compounds, 1.5% hits | Q9HCT0 | SYPRO orange fluorescence; percent of sucrose octasulfate shift, DMSO zero | activity (Tm shift, normalised), % at 9.99 µM;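 active = mean Tm shift, scaled 0 neutral to 100 positive control, at about 1.3% or above, every replicate too, limit read from the data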
# Target sequence (Q9HCT0 whole entry, looked up): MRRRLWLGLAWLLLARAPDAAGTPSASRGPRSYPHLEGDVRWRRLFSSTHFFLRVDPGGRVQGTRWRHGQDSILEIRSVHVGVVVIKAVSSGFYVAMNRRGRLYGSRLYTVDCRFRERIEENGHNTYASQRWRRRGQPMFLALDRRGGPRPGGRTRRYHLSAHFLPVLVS
# ARNT TACC3 PPI = disrupts binding between human ARNT and TACC3; AID 623870; AlphaScreen His-ARNT PAS-B/GST-TACC3 binding, luminescence; TACC3 fragment carries E629A point mutation; 390,000 compounds, 0.66% hits; inhibition, % at 9.99 µM;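 active = mean inhibition of replicates at least 50% and at least half of replicates each reaching 50%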;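 note: 0% = complete ARNT plus TACC3 wells and 100% = ARNT alone without TACC3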
# FGF22 binding-2 = FGF22 (human) binding in thermal shift. shares compounds with FGF22 binding-1. recombinant FGF22 thermal shift, SYPRO orange fluorescence. thermal shift activity, °C (ΔTm) at 38 µM. 1,000 compounds, 2% hits. AID 720646;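 active = fitted rise in melting shift crosses a set limit at or below the top valid dose tested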
# FGF22 TSA = binders of human FGF22 by thermal shift. Tm shift (activity), % at 38 µM. Thermal shift assay, SYPRO orange, melting temperature shift. shares compounds with FGF22 binding-1. AID 743017. 50 tested, under 10 active;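 active = compounds whose fitted dose curve of melting temperature shift rises past a set threshold within the tested doses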
# SYPRO no-protein = shows thermal shift signal without protein, FGF22 counter-screen. shares compounds with FGF22 binding-1. compound-only SYPRO orange thermal shift counter-screen, no protein. AC50, µM (doses to about 38 µM). 1,000 compounds, 2% hits;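 active = rising signal whose fitted curve reaches the 0.54 level within the top valid dose, showing a melting point, actives reach about 13 µM in these data; inactive = the rest, including activity in the opposite direction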; note: value is where the raw curve crosses a fixed level and not half-maximal
# * hit, by the source's call; i = inactive; nt = not tested or not shown; [ ] = remark or other dose.
SMILES,FN deposition inh,PDI inh,MLL AF4-AF9 inh,ERp5 inh,FGF22 binding-1,ARNT TACC3 PPI,FGF22 binding-2,SYPRO no-protein,others
COc1ccc(N=NC2C(=O)N(c3ccccc3)N=C2C)cc1 (stereo not given),0,6,6,2,1.6*,nt,-0.059,i,
O=C(NCC[C@H]1CC[C@H](NS(=O)(=O)c2ccccc2)[C@@H](CO)O1)c1cc(Cl)cc(Cl)c1,4,nt,1,1,-1,6,nt,nt,
CCN1CCn2c3c(c4cc(C)ccc42)CCCC31 (stereo not given),nt,-1,nt,nt,nt,23,nt,nt,
Cc1nn(C)c(C)c1S(=O)(=O)Nc1ccc2c(c1)OCO2,nt,1,nt,nt,nt,10,nt,nt,
COc1ccc(NC(=O)CN(C)C(=O)c2cn(-c3ccccc3)nc2-c2cccnc2)cc1,1,1,10,5,2.4*,nt,0.22,i,
COc1cccc(OCCCN2CCCCC2)c1,4,-3,nt,nt,nt,0,nt,nt,
COc1cc2[nH]c(=S)nc(NCc3ccc(Cl)cc3)c2cc1OC,0,2,0,1,0,34,nt,nt,
C[C@@H]1CN([C@H](C)CO)S(=O)(=O)c2ccc(-c3cccnc3)cc2O[C@@H]1CN(C)C(=O)NC1CCCCC1,-2,nt,2,-3,0,-7,nt,nt,
O=C(CCSc1ccc(Cl)cc1)NCc1ccncc1,0,1,2,-3,0,29,nt,nt,
COc1cc(NS(=O)(=O)c2ccc(NS(=O)(=O)c3ccc(C)cc3)cc2)nc(OC)n1,10,-2,-18,-10,3.1*,-2,-0.025,i,
CN1C(=O)c2cc(NC(=O)NC3CCCC3)ccc2OC[C@@H]2O[C@H](CC(=O)NC3CCC3)CC[C@H]21,-15,nt,-3,13,0,-7,nt,nt,
Cn1cc([N+](=O)[O-])c(C(=O)Nc2ccc3nc(-c4ccccc4)[nH]c3c2)n1,-6,3,2,2,15*,5,0.22,i,
COc1ccccc1NC(=O)c1ccc(NC(=O)COC(=O)c2ccc(O)cc2)cc1,-1,-8,0,7,1.7*,1,0.009,i,
O=S(=O)(Nc1nnc(C(F)(F)F)s1)c1ccc(Cl)cc1,-3,-2,0,2,2.6*,-7,nt,i,FGF22 TSA=0
O=C(Nc1ccc(F)cc1)N1CC(=O)N2[C@H](CO)[C@@H](c3ccc(C#CC4CC4)cc3)[C@@H]2C1,nt,nt,6,1,nt,nt,nt,nt,
O=C(O)C1CSC(c2ccc3c(c2)OCO3)N1 (stereo not given),-8,-1,-7,0,2.7*,3,0.11,i,
CCS(=O)(=O)N1CCC2(CC1)CN(C(=O)Nc1cccc(F)c1)[C@H](CO)c1c2c2ccc(OC)cc2n1C,nt,nt,2,12,0,nt,nt,nt,
Cc1noc(C)c1S(=O)(=O)Nc1ccc2c(c1)CC(=O)N([C@H](C)CO)C[C@H](C)[C@H](CN(C)C)O2,nt,nt,-2,-6,0,0,nt,nt,
C[C@@H]1CN([C@@H](C)CO)S(=O)(=O)c2ccc(C#Cc3ccc(F)cc3)cc2O[C@@H]1CN(C)C(=O)c1ccccn1,1,nt,6,-2,0,0,nt,nt,
CC(C)NC(=O)N(C)C[C@H]1OCCCC[C@H](C)Oc2ccc(N(C)C)cc2C(=O)N([C@H](C)CO)C[C@H]1C,nt,nt,0,2,209*,12,0.17[42 µM],i,
CC(=O)N1[C@@H](CO)[C@@H](c2ccccc2)C12CN(C(=O)c1ccccn1)C2,nt,nt,-12,-5,1.4*,nt,0.12[42 µM],i,
COc1cccc(NC(=O)C[C@@H]2CC[C@@H]3[C@@H](COc4ccc(NC(=O)C5CCCCC5)cc4C(=O)N3C)O2)c1,-13,nt,3,-4,0,8,nt,nt,
CN(C)CC(=O)Nc1ccc2c(c1)[C@H]1C[C@H](CC(=O)NCCN3CCCCC3)O[C@@H](CO)[C@H]1O2,nt,nt,2,-2,0,-16,nt,nt,
COc1ccc(CN(C)C[C@@H]2Oc3c(NS(=O)(=O)c4ccc(Cl)cc4)cccc3C(=O)N([C@@H](C)CO)C[C@H]2C)cc1,nt,nt,1,-4,0,-5,nt,nt,
CC(C)NC(=O)Nc1ccc2c(c1)C(=O)N([C@@H](C)CO)C[C@@H](C)[C@@H](CN(C)C(=O)Nc1ccccc1)OCCCC[C@@H](C)O2,-1,nt,-17,-4,28*,nt,0.17,i,
SMILES,FN deposition inh,PDI inh,MLL AF4-AF9 inh,ERp5 inh,FGF22 binding-1,ARNT TACC3 PPI,FGF22 binding-2,SYPRO no-protein,others
O=Nc1c(O)[nH]c2ccc(F)cc12,10,-2,1,3,0,nt,nt,nt,
N#C/C(=C\c1ccc(N2CCOCC2)c([N+](=O)[O-])c1)c1nc2ccccc2[nH]1,-11,2,6,0,1.7*,0,-0.052,i,
C[C@@H]1CN([C@@H](C)CO)C(=O)c2cc(Br)cnc2O[C@@H]1CN(C)C(=O)C1CC1,-11,nt,nt,nt,nt,nt,nt,nt,
CN1C(=O)c2cc(NC(=O)c3cccs3)ccc2OC[C@@H]2O[C@@H](CC(=O)NCC(F)(F)F)CC[C@@H]21,1,nt,-3,1,0,-12,nt,nt,
COc1ccccc1NC(=S)NC12CN3CN(CN(C3)C1)C2,10,-1,12,4,nt,0,nt,nt,
OC[C@@H]1[C@@H](c2ccc(-c3cccnc3)cc2)[C@H]2CN(Cc3ccccn3)CCCCN12,-10,nt,nt,nt,1.3*,16,0.051,i,
O=C(Nc1nccs1)c1ccc(S(=O)(=O)NCc2cccs2)cc1,nt,-5,-48,0,1.4*,12,-0.055,i,
C[C@@H]1CN([C@@H](C)CO)S(=O)(=O)c2ccc(-c3ccncc3)cc2O[C@@H]1CN(C)C(=O)Nc1ccc(C(F)(F)F)cc1,7,nt,-1,3,1.5*,-6,-0.076,i,
Cc1ccc(/C=C/C(=O)Nc2ccc(S(N)(=O)=O)cc2)o1,nt,-6,-7,5,0,-11,nt,nt,
